From ChEMBL document CHEMBL2346605, “4-Nerolidylcatechol and its synthetic analogues: antioxidant activity and toxicity evaluation” (Eur J Med Chem, 2013)
≈ marks a conversion by molar mass, not a printed value. Calls of active or inactive are those of the source. The rule behind the calls is not given here.

Experiments:
[1] = Toxicity against human erythrocytes assessed as disruption of cell membrane after 1 hr by haemolytic assay; type: cell-based, Erythrocyte
Method in brief: (§1)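 Erythrocytes from blood banks suspended as a 2% saline suspension. Incubated 1 h with compound (50–0.419 µg/mL). Triton X (5 mg/mL) used as positive control. Absorbance read at 450 nm. ANOVA with Tukey test, p < 0.05.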

Erythrocyte = assay: Antioxidant activity against H2O2-induced oxidative stress in human erythrocyte membrane at 12.5 to 100 uM treated for 30 mins prior to H2O2 challenge measured after 3 hrs; type: functional, cell membranes
Method in brief: (§2)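 Erythrocytes from blood-bank samples, washed in saline phosphate with 1 mM NaN3 at 4 °C, plasma and white cells removed. Preincubated with compound 30 min at 37 °C, then brought to 2% haematocrit in PBS. Stress induced by H2O2 (300 μM), 3 h at 37 °C. Absorbance read at 540 nm. Mean ± S.D. of three experiments in duplicate.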

[2] = Toxicity against human erythrocytes assessed as hemolytic rate after 1 hr by haemolytic assay; type: cell-based, Erythrocyte; conditions: read-out: Activity; method in brief: as §1
[3] = test system: Radical scavenging activity; assay: Antioxidant activity assessed as DPPH radical scavenging activity after 30 mins; type: functional
Method in brief: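 Compound (500–0.48 µg/mL) mixed with DPPH, held 30 min at 25 °C in the dark, absorbance read at 517 nm. AA% = 100 − [(ABS_T − ABS_B)×100/ABS_C], with a compound + ethanol blank and a DPPH + ethanol negative control.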

[4] = Acute toxicity in po dosed Swiss mouse administered as single dose measured for 14 days after drug exposure; type: organism-based; conditions: in vivo
Method in brief: (§3)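 Female Swiss mice (eight weeks old, specific pathogen-free, kept at 22 °C with food and water ad libitum, acclimatised five days) were tested under OECD Test Guideline 423. Each received a single dose by oral gavage, n = 3. The starting dose came from the ICCVAM prediction model using 3T3 neutral red uptake IC50. Animals were observed individually during the first 30 min and periodically over 24 h, especially the first 4 h, then daily for 14 days.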

[5] = Myelosuppressive activity against Swiss mouse CFU-GM cells assessed as inhibition of cell growth and differentiation after 7 days; type: cell-based; conditions: 168 h
Method in brief: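 Swiss mouse bone marrow cells (1×10^5) in agar with 2× DMEM, mouse GM-CSF and bovine serum. Ethanolic compound solutions (534–4.17 μM) added, medium-only negative control. Incubated seven days, then CFU-GM colonies counted under 32× magnification. ANOVA.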

Mus musculus [6] = assay: Acute toxicity in Swiss mouse assessed as agitation at 2000 mg/kg, po administered as single dose measured during 14 days after drug exposure; type: organism-based; design: dose 2000 mg/kg, route oral; conditions: in vivo, 336 h; method in brief: as §3
[7] = Genotoxicity in human T lymphocytes assessed as proportion of cells without DNA damage at 25 uM after 1 hr by comet assay (reference value: 90%); type: toxicity, cell-based; conditions: t-cell
Mus musculus [8] = assay: Acute toxicity in Swiss mouse assessed as depression at 2000 mg/kg, po administered as single dose measured during 14 days after drug exposure; type: organism-based; design: dose 2000 mg/kg, route oral; conditions: in vivo, 336 h; method in brief: as §3
[9] = Genotoxicity in human T lymphocytes assessed as proportion of cells with DNA damage at 100 uM after 1 hr by comet assay (reference value: 10%); type: toxicity, cell-based; conditions: t-cell
[10] = Genotoxicity in human T lymphocytes assessed as proportion of cells without DNA damage at 50 uM after 1 hr by comet assay (reference value: 90%); type: toxicity, cell-based; conditions: t-cell
Mus musculus [11] = assay: Acute toxicity in Swiss mouse assessed as animal's death at 2000 mg/kg, po administered as single dose measured during 14 days after drug exposure; type: organism-based; design: dose 2000 mg/kg, route oral; conditions: in vivo, 336 h; method in brief: as §3
[12] = Genotoxicity in human T lymphocytes assessed as proportion of cells with DNA damage at 50 uM after 1 hr by comet assay (reference value: 10%); type: toxicity, cell-based; conditions: t-cell
[13] = Genotoxicity in human T lymphocytes assessed as proportion of cells with DNA damage at 25 uM after 1 hr by comet assay (reference value: 10%); type: toxicity, cell-based; conditions: t-cell
[14] = Genotoxicity in human T lymphocytes assessed as proportion of cells without DNA damage at 100 uM after 1 hr by comet assay (reference value: 90%); type: toxicity, cell-based; conditions: t-cell
[15] = Pro-oxidant activity in H2O2-stimulated human erythrocyte membrane assessed as increase in hemolysis at >35 uM treated for 30 mins prior to H2O2 challenge measured after 3 hrs; type: ADME, cell-based; method in brief: as §2
[16] = Toxicity against human erythrocytes assessed as hemolytic potential after 1 hr by haemolytic assay; type: cell-based, Erythrocyte; conditions: read-out: Activity; method in brief: as §1

SMILES	IC50 at 1 hr [1]	Activity (Erythrocyte)	hemolysis at 1 h [2]	Activity [3]	LD50 at 336 h [4]	IC50 [5]	Activity (Mus musculus [6])	Activity [7]	Activity (Mus musculus [8])	Activity [9]	Activity [10]	Activity (Mus musculus [11])	Activity [12]	Activity [13]	Activity [14]	Activity [15]	hemolysis at 1 h [16]
CC(C)=CCC/C(C)=C/CNc1ccc2c(c1)OCO2	18.3 µg/mL (≈ 67.1 µM)	Active	< 5%	Active	–	–	–	–	–	–	–	–	–	–	–	–	–
CC(C)=CCC/C(C)=C/CNc1ccc(O)cc1	< 0.419 µg/mL	Active	< 5%	Active	> 2000 mg/kg	460 µM	Toxic	78%	Toxic	30%	72%	Non-toxic	28%	22%	70%	–	–
CC(C)=CCC/C(C)=C/CN(c1ccc(O)cc1)S(C)(=O)=O	< 0.419 µg/mL	Active	< 5%	–	–	–	–	–	–	–	–	–	–	–	–	–	–
CC(C)=CCC/C(C)=C/CNc1cc(C)nn1C	1.76 µg/mL (≈ 7.11 µM)	–	> 5%	Active	–	–	–	–	–	–	–	–	–	–	–	Toxic	75%
CC(C)=CCC/C(C)=C/CNc1ccccc1	< 0.419 µg/mL	Active	< 5%	Active	–	–	–	–	–	–	–	–	–	–	–	–	–
